Bioassay records as filed in PubChem.
A selection: hits, their analogues and other compounds. The true share with any hit is near 1.2%.
CRFBP-R2 block – antagonists of CRF-BP/CRF-R2 complex, primary screen, cell-based, HEK293, calcium dye fluorescence, uHTS; CRF-induced calcium fluorescence; inhibition, % at 11.8 µM; actives 0.59% (n = 350,000);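 active = inhibition of the ligand-induced calcium signal above about 50% at the single tested concentration, limit read from the data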
TRPN1 ag – zebrafish TRPN1 channel agonists, primary screen, cell-based, HEK293, calcium fluorescence; HEK293 zebrafish TRPN1-YFP, Fluo-8 calcium fluorescence; 100% = response to 87 µM carbachol; activation, % at 3 µM; actives 0.18% (n = 220,000); AID 1424, 2008;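 active = activation above its plate's cutoff, the mean activation of test wells on that plate plus 3 SD, cut at about 19% in these data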;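 also: 0% = DMSO alone and 100% = 87 µM carbachol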
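Material – zebrafish TRPN1-YFP in HEK293 cells · Doses – 3 µM single point · Schedule – dye 1 h 37 °C plus 30 min RT · Signal – Fluo-8 calcium fluorescence, excitation 470-495 nm, emission 515-575 nm · Read-out – % activation versus carbachol response · Control set – carbachol high, DMSO low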
TRPML3 ag – human TRPML3 channel agonists, primary screen, cell-based, HEK293 TRPML3-YFP, Fluo-8 calcium fluorescence, 3 µM; Mucolipin-3 (Homo sapiens), Q8TDD5; 100% = the carbachol control signal; activation, % at 3 µM; actives 0.29% (n = 220,000); AID 1448, 2008;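 active = activation above its plate's cutoff, the mean activation of the plate's test wells plus 3 SD, cut at about 12% in these data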;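 also: 0% = DMSO only wells and 100% = carbachol wells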
Target sequence (Q8TDD5 whole entry, looked up): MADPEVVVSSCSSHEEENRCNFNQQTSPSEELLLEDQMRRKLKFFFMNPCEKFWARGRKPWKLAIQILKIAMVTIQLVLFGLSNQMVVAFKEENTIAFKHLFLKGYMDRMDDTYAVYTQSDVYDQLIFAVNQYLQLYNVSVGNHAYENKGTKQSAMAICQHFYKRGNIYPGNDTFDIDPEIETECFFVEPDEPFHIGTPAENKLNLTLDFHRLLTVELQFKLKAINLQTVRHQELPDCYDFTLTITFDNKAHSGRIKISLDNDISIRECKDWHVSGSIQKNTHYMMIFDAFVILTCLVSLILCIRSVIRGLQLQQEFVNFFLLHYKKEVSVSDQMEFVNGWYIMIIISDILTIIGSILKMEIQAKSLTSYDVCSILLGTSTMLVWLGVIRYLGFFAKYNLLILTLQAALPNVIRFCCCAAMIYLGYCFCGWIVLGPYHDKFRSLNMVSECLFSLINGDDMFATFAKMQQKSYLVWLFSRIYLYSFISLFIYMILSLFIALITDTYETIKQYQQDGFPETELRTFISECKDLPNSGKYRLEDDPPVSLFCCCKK
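Test system – HEK293 line with stable expression of human TRPML3-YFP channel · Control set – carbachol 87 µM final as high control (100%), DMSO as low control (0%) · Signal – Fluo-8 calcium dye fluorescence, ex 470-495, em 515-575 nm · Incubation – 1-h 37 °C dye load, 5-s basal, 120-s post-compound reads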
CRFBP-R2 agonist – agonists of CRF-BP/CRF-R2 complex, primary screen, cell-based, HEK293, calcium dye fluorescence, uHTS. CRF-binding protein / CRF receptor 2 complex (human). calcium dye fluorescence (FLIPR); percent of saturating CRF peptide response. activation, % at 13.2 µM. actives 0.46% (n = 350,000). AID 588473, 2011;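 active = activation of at least 50%, plus an integration ratio under a set limit after plate pattern correction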;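 also: plate controls were neutral control wells without compound for no effect and CRF at EC100 for full effect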
Numbers without * were called inactive; x = no result shown.

SMILES | CRFBP-R2 block | TRPN1 ag | TRPML3 ag | CRFBP-R2 agonist
CCOc1cc(/C=C/C(=O)c2ccc(OC)c(CN3CCOCC3)c2)cc(Br)c1O | -61 | x | x | 58*
CCN1C(=O)/C(=C/c2ccc(N3CCCC3)cc2)NC1=S | -302 | 42* | 11 | 258*
COc1cc(NS(=O)(=O)c2ccc(NC(=S)NC(=O)/C=C/c3ccc(OC)c(OC)c3)cc2)ncn1 | -20 | 1 | 1 | -5
Cc1ccc2nc(/C(C#N)=C\c3cc(O)ccc3[N+](=O)[O-])[nH]c2c1 | 1 | -1 | 0 | 7
CCCNC(=O)Cn1c(=O)/c(=C\c2ccc(-c3cccc([N+](=O)[O-])c3)o2)s/c1=C\C(=O)C(C)(C)C | -121 | 0 | 1 | 57*
CCOC(=O)c1sc(-c2ccccc2)cc1NC(=O)Nc1ccccc1 | -14 | -1 | 1 | 4
COC(=O)C1=C(C)N(Cc2ccccc2)C(=NCc2ccccc2)N[C@H]1c1cccc(F)c1 | -5 | x | x | 4
S=C1NCN(CCc2ccccc2)CN1Cc1ccccc1 | 108* | 0 | 0 | 1
CC[n+]1c(/C=C/C=C/N(C(C)=O)c2ccccc2)sc2ccccc21 | -120 | 0 | 0 | 157*
COc1ccccc1/C=C/C(=O)N1CCOCC1 | 85* | 0 | 0 | -5
CC1(C)C[C@H]2C3=CCC4[C@@]5(C)CC[C@H](O[C@@H]6O[C@H](C(=O)O)[C@@H](O)[C@H](O)[C@H]6O)[C@@](C)(CO)C5CC[C@@]4(C)[C@]3(C)C[C@H](O)[C@@]2(CO)[C@@H](O)[C@@H]1O (stereo not given in full) | -1 | x | x | -1
Cc1cccc(-n2c(SCC(=O)N3CC(=O)Nc4ccccc43)nc3ccccc3c2=O)c1 | -20 | 10 | 6 | 8
Cc1ccc(C(=O)N(Cc2sccc2C)C2CCS(=O)(=O)C2)cc1 (stereo not given) | 50* | x | x | -14
COc1ccc(NC(=O)C(=S)N2CCCC2)cc1 | 0 | 0 | 1 | 0
CC(C)COc1ccc(C(=O)N/C(=C\c2cccc([N+](=O)[O-])c2)C(=O)OC(C)C)cc1 | -11 | 0 | 0 | 0
CCN(CC)CCCNc1ccc2ncn3c4ccc(O)cc4c(=O)c1c23 | -245 | x | x | 215*
CCOC(=O)C1C(c2ccc3c(c2)OCO3)NC(=O)NC1(O)C(F)(F)F (stereo not given) | 6 | 28* | 1 | 3
Cc1cccc(C(=O)NC(=S)NNC(=O)c2cccs2)c1 | -75 | 5 | 5 | 270*
O=C(CCC(=O)n1ncc2ccccc21)N1CCCCC1 | 28 | x | x | -5
CCCN1C(=O)/C(=C/c2ccc(N3CCOCC3)cc2)NC1=S | -247 | 24* | 12* | 171*
Cc1cc(C)nc(NS(=O)(=O)c2ccc(NC(=O)Nc3ccccc3F)cc2)n1 | -13 | 0 | 1 | 1
COc1cc(/C=C2/C(=N)N3C(SC)=NSC3=NC2=O)ccc1OC(=O)c1ccco1 | 5 | x | x | -1
Cc1csc(=Nc2ccccc2)n1Cc1ccco1 | 53* | -1 | -1 | -12
N=C1/C(=C/c2cccn2Cc2ccc(F)cc2)C(=O)N=C2SC=CN12 | 2 | -1 | 0 | -6
O=C(O)C1CCCCC1C(=O)Nc1ccc(-c2ccccc2)cc1 (stereo not given) | 5 | 0 | 0 | 2
SMILES | CRFBP-R2 block | TRPN1 ag | TRPML3 ag | CRFBP-R2 agonist
O=C(CN1CCN(c2ccc(F)cc2)CC1)OCc1ccccc1 | -17 | 1 | 0 | 0
CC(C)c1ccc(COC(=O)CN2C(=O)NC3(CCCCC3C)C2=O)cc1 (stereo not given) | -19 | x | x | 1
CN1CCN(S(=O)(=O)c2ccc3ccccc3c2)CC1 | -29 | 0 | 1 | 0
CCCCNS(=O)(=O)/C=C/c1ccccc1 | -9 | -2 | -1 | 0
CN(CC(=O)Nc1ccccc1C(F)(F)F)C(=O)COc1ccccc1Cc1ccccc1 | -6 | x | x | 2
Cc1ccc(-c2nn(C)c(=O)c3ccccc23)cc1CO | 69* | 1 | 0 | -3
CCC(=O)NC1=C(C#N)C2(CCCC2)Cc2ccccc21 | 4 | 0 | 0 | 0
O/C=c1\ccc2cccc3nc(C(F)(F)F)nc1c23 | -38 | x | x | 97*
Cc1cc([N+](=O)[O-])ccc1NCc1ccccc1[N+](=O)[O-] | 91* | 1 | 0 | 0
CCOC(=O)c1ccc(NC(=O)c2ccccc2[N+](=O)[O-])cc1 | 20 | 0 | 1 | -5
Cc1nn(-c2ccccc2)c(Cl)c1/C=N/Nc1ccc(S(=O)(=O)Nc2ccccc2C(=O)O)cc1[N+](=O)[O-] | 74* | -1 | 1 | -1
O=C(Nc1ccc(OC(F)(F)F)cc1)N1CCN(c2ccnc3cc(Cl)ccc23)CC1 | -22 | 2 | 0 | 4
CCc1nc(NCC2CCCO2)c(C#N)c2c1COC(C)(C)C2 (stereo not given) | -18 | 1 | 0 | 0
COc1cc(/C=N/NC(=O)C23CC4CC(CC(C4)C2)C3)cc(Br)c1O | -5 | 0 | -1 | -1
CC1CCC2(CC1)NC(=O)N(CC(=O)N1c3ccccc3CC1C)C2=O (stereo not given) | -20 | x | x | -1
O=C(O)C1C2C=CC(O2)C1C(=O)Nc1ccccc1C(F)(F)F (stereo not given) | 58* | 0 | 1 | 0
Cc1cc(C)nc(SCc2nnc(SCc3ccc([N+](=O)[O-])cc3)n2Cc2ccco2)n1 | 79* | -3 | -1 | -1
O=C(Nc1ncc(Cc2ccc(SC(F)F)cc2)s1)c1ccc(OC(F)F)cc1 | -110 | 1 | 0 | 68*
CCN(Cc1cc(=O)n2ccsc2n1)Cc1nc2cc(OC)c(OC)cc2c(=O)[nH]1 | -5 | 3 | 0 | 2
CCOC(=O)c1c(C)[nH]c(C(=O)OCC(=O)Nc2sc(C(=O)N(C)C)c(C)c2C(=O)OCC)c1C | 87* | x | x | 3
O=C(NC1CCCCCC1)c1ccc(CS(=O)Cc2cccc(Cl)c2)o1 (stereo not given) | 12 | x | x | -3
O=C1C=C(c2ccccc2)C(c2ccccc2)C1O (stereo not given) | -75 | x | x | 77*
COc1ccc(/C=C2/CCc3ccccc3C2=O)cc1OC | 2 | 1 | 0 | -1
O=C(NN=Cc1c(O)ccc2ccccc12)c1ccncc1 | -102 | x | x | 149*
CC1(C)CC(=O)C2=C(C1)c1c(ccc3ccccc13)NC2c1cc([N+](=O)[O-])cc([N+](=O)[O-])c1O (stereo not given) | 78* | -1 | -1 | -1
Cc1nc2c(c(N3CCOCC3)n1)OCC(=O)N2 | -2 | 0 | 0 | 1
CCOc1ccc(NC(=O)/C(C#N)=C\c2ccc(N3CCCC3)c(C)c2)cc1 | -37 | x | x | 99*
Cc1ccc(C(=O)Nc2ccc3c(c2)CCC3)cc1S(=O)(=O)N1CCOCC1 | -39 | 5 | 1 | 0
O=C(O)C1C2C=CC(O2)C1C(=O)Nc1cccc(C(F)(F)F)c1 (stereo not given) | -1 | x | x | -1
